According to ChEMBL document CHEMBL3351414, “Novel 9'-substituted-noscapines: synthesis with Suzuki cross-coupling, structure elucidation and biological evaluation” (Eur J Med Chem, 2014):
Active and inactive are the calls of the source. No cut-off for these calls is given here.

Experiments:
HeLa [1] = test: Cell cycle arrest in human HeLa cells assessed as accumulation at G2/M phase after 24 hrs by flow cytometry; format: functional, cell-based
Outline: (§1)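 5×10^5 HeLa or Jurkat cells exposed to graded compound concentrations for 24 h. Cells were fixed in ice-cold 70% ethanol, lysed with RNase A/0.1% Triton X-100 buffer and stained with propidium iodide. DNA content was read by flow cytometry. Phase percentages are mean ± SEM of three independent experiments.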

CA46 [2] = test: Cell cycle arrest in human CA46 cells assessed as reduction in mitotic index by Giemsa staining method relative to control; format: functional; parameters: scale not given: the % may be the effect or the level left
Outline: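 CA46 Burkitt lymphoma cells grown in RPMI 1640 with 17% FBS and 2 mM L-glutamine at 37 °C, 5% CO2, treated 16 h. Cells were swollen 10 min in half-strength PBS, fixed in 0.5% acetic acid–1.5% ethanol, then spread from 25% acetic acid/75% ethanol. Slides were Giemsa-stained. Mitotic cells were those with condensed chromosomes and no nuclear membrane, with ≥200 cells counted per condition.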

[3] = Antiproliferative activity against human RS4:11 cells assessed as reduction in cell viability after 72 hrs by MTT assay; format: functional, cell-based; conditions: RS4-11, 72 h
Outline: (§2)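 Cells kept in RPMI-1640 (Jurkat, SEM, RS4;11) or DMEM (A549, HeLa, IGROV-1, HT-29) with 10% FBS plus penicillin/streptomycin. 8×10^3 cells per well were left 18 h at 37 °C in 5% CO2. Medium was then replaced with fresh medium holding graded compound concentrations from 10 mM DMSO stocks. Cells were incubated 72 h and viability read by MTT. IC50 is the mean ± SEM from dose–response curves of at least three independent experiments.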

HeLa [4] = test: Effect on cell morphology in human HeLa cells at 25 uM after 24 hrs using phalloidin staining by confocal microscopy; format: functional, cell-based
Outline: (§3)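 After 24 h at 25 µM, HeLa cells were stained with anti-PCM1 and Alexa-conjugated secondary antibody, with phalloidin-tetramethylrhodamine B for actin and DAPI for nuclei. Cells were imaged by confocal microscopy at 60×.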

IGROV-1 = test: Antiproliferative activity against human IGROV1 cells assessed as reduction in cell viability after 72 hrs by MTT assay; format: functional, cell-based; conditions: IGROV-1, 72 h; outline: as §2
[5] = Antiproliferative activity against human SEM cells assessed as reduction in cell viability after 72 hrs by MTT assay; format: functional, cell-based; outline: as §2
PBL [6] = test: Cytotoxicity against resting human PBLs assessed as reduction in cell growth; format: cell-based
Outline: (§4)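 Peripheral blood lymphocytes from healthy donors, tested either resting (no PHA) or PHA-stimulated. Value is the concentration reducing cell growth by 50%, mean ± SEM of three separate experiments.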

Tubulin (Bos taurus) = Tubulin (Bos taurus) (UniProt Q6B856+Q862L2+Q862F3); test: Displacement of [3H]colchicine from bovine brain tubulin at 500 uM after 10 mins by liquid scintillation counting
PBL [7] = test: Cytotoxicity against PHA-stimulated human PBLs assessed as reduction in cell growth; format: cell-based; outline: as §4
CA46 [8] = test: Cell cycle arrest in human CA46 cells assessed as accumulation at G2/M phase at 5 times IC50 by flow cytometry; format: functional
LoVo = test: Antiproliferative activity against human LoVo cells assessed as reduction in cell viability after 72 hrs by MTT assay; format: functional, cell-based
Jurkat [9] = test: Cell cycle arrest in human Jurkat cells assessed as accumulation at G2/M phase after 24 hrs by flow cytometry; format: functional, cell-based; outline: as §1
HeLa [10] = test: Effect on cell morphology in human HeLa cells assessed as disorganization of actin filament at 25 uM after 24 hrs by confocal microscopy relative to control; format: functional, cell-based; outline: as §3
CA46 [11] = test: Antiproliferative activity against human CA46 cells assessed as reduction in cell viability after 72 hrs by MTT assay; format: functional, cell-based; conditions: CA46, 72 h
Jurkat [12] = test: Cell cycle arrest in human Jurkat cells assessed as accumulation at G2/M phase at 10 to 25 uM after 24 hrs by flow cytometry; format: functional, cell-based; outline: as §1
HeLa [13] = test: Disruption of microtubule network in human HeLa cells assessed as induction of spherical morphology at 25 uM after 24 hrs by immunofluorescence microscopy; format: cell-based
Outline: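 HeLa cells exposed 24 h at 25 µM, fixed in cold 4% formaldehyde for 15 min, and stained with anti-β-tubulin plus Alexa-conjugated secondary antibody, with DAPI counterstain. Cells were imaged by confocal microscopy.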

Tubulin [14] = biological target: T1, Tubulin (Bos taurus, UniProt Q6B856+Q862L2+Q862F3); test: Inhibition of bovine brain tubulin assessed as rate of assembly preincubated for 15 mins by turbidimetry
Outline: (§5)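 Bovine brain tubulin at 10 µM (1.0 mg/mL) in 0.8 M monosodium glutamate pH 6.6 with 4% DMSO and varying compound was preincubated 15 min at 30 °C, then chilled. GTP was added to 0.4 mM final and the temperature jumped from 0 to 30 °C. Turbidity was followed at 350 nm, scoring either maximum rate or extent of assembly at 20 min.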

HT-29 = test: Antiproliferative activity against human HT-29 cells assessed as reduction in cell viability after 72 hrs by MTT assay; format: functional, cell-based; conditions: HT-29, 72 h; outline: as §2
HeLa [15] = test: Cell cycle arrest in human HeLa cells assessed as accumulation at G2/M phase at 25 uM after 24 hrs by flow cytometry; format: functional; outline: as §1
HeLa [16] = test: Antiproliferative activity against human HeLa cells assessed as reduction in cell viability after 72 hrs by MTT assay; format: functional, cell-based; outline: as §2
CCRF-CEM = test: Antiproliferative activity against human CEM cells assessed as reduction in cell viability after 72 hrs by MTT assay; format: functional, cell-based
HeLa [17] = test: Effect on PCM1 protein in human HeLa cells assessed as accumulation of pericentriolar material at 25 uM after 24 hrs by immunofluorescence microscopy; format: functional, cell-based; outline: as §3
Tubulin [18] = biological target: T1, Tubulin; test: Inhibition of bovine brain tubulin assessed as extent of assembly preincubated for 15 mins by turbidimetry; outline: as §5
HeLa [19] = test: Cell cycle arrest in human HeLa cells assessed as accumulation at G2/M phase at 10 to 25 uM after 24 hrs by flow cytometry; format: functional, cell-based; outline: as §1
A549 = test: Antiproliferative activity against human A549 cells assessed as reduction in cell viability after 72 hrs by MTT assay; format: functional, cell-based; conditions: A549, 72 h; outline: as §2

COc1cccc(-c2c3c(c(OC)c4c2OCO4)[C@H]([C@H]2OC(=O)c4c2ccc(OC)c4OC)N(C)CC3)c1
Activity (HeLa [1]): Dose-dependent effect | Activity (CA46 [2]): 28% | IC50 [3]: 7.1 µM | Activity (HeLa [4]): Active | IC50 (IGROV-1): 57.2 µM | IC50 [5]: 13 µM | IC50 (PBL [6]): > 200 µM | inhibition (Tubulin (Bos taurus)): 38% | IC50 (PBL [7]): > 200 µM | Activity (CA46 [8]): >80% | IC50 (LoVo): 29.4 µM | Activity (Jurkat [9]): Dose-dependent effect | Activity (HeLa [10]): Active | IC50 (CA46 [11]): 20 µM | Activity (Jurkat [12]): Active | Activity (HeLa [13]): 70% | IC50 (Tubulin [14]): 170 µM | IC50 (HT-29): 36.1 µM | Activity (HeLa [15]): >80% | IC50 (HeLa [16]): 8.9 µM | IC50 (CCRF-CEM): 22.3 µM | Activity (HeLa [17]): Active | IC50 (Tubulin [18]): > 400 µM | Activity (HeLa [19]): Active | IC50 (A549): > 100 µM
